Assays:
[1] = biological target: T1, Prostaglandin G/H synthase 2 (Mus musculus) (UniProt Q05769); assay: In vitro activity at a concentration of 10 uM against Prostaglandin G/H synthase 2
T1 sequence (whole entry): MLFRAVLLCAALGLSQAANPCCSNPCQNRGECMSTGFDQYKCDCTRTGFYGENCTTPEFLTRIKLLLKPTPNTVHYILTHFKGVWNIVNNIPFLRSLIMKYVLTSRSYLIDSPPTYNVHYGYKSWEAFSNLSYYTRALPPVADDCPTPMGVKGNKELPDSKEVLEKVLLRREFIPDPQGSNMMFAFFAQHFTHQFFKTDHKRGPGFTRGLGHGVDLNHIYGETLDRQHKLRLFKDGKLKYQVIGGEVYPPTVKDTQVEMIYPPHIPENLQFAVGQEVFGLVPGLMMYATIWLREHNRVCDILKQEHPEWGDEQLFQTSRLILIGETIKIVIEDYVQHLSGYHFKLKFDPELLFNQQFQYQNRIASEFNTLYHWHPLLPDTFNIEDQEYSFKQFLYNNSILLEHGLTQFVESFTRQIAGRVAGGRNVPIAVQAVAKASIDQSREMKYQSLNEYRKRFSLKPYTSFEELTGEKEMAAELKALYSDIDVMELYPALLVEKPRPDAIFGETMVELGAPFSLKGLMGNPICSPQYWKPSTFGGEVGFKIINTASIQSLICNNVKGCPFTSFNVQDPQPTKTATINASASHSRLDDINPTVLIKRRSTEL

[2] = biological target: T2, Nitric oxide synthase, inducible (Mus musculus) (UniProt P29477); assay: In vitro activity at a concentration of 10 uM against Inducible nitric oxide synthase (iNOS)
T2 sequence (whole entry): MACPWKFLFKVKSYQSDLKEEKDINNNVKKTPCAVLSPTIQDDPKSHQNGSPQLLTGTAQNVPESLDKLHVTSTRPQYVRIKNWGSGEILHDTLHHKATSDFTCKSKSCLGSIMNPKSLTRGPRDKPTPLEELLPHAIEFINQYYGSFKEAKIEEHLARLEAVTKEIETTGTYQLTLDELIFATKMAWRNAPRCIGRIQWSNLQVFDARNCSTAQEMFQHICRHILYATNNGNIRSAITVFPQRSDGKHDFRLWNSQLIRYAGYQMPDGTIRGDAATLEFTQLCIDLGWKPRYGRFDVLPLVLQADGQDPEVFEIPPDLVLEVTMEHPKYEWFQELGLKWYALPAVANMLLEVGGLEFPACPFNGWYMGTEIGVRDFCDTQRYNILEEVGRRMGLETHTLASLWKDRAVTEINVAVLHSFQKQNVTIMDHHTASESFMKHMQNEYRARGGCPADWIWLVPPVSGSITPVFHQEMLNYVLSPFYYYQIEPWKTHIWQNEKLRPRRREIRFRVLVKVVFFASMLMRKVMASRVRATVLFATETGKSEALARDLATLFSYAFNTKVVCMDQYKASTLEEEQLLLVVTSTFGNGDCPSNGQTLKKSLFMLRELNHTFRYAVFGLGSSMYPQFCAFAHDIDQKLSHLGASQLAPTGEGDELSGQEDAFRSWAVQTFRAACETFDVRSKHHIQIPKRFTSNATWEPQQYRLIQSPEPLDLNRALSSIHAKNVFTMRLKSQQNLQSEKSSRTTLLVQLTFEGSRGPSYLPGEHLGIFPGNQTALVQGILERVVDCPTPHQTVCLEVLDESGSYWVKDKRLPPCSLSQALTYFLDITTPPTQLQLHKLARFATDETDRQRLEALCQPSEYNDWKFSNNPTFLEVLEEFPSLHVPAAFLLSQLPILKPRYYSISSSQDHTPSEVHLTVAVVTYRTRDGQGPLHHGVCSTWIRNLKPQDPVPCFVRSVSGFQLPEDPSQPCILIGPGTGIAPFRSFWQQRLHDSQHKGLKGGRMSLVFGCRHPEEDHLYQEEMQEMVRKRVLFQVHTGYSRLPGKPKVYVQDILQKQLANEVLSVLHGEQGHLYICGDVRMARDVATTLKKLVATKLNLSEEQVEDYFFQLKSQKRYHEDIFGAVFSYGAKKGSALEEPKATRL

[3] = species: Mus musculus; assay: (§1) Ability to inhibit the accumulation of PGE-2 in stimulated murine peritoneal macrophages; format: functional; design: concentration or dose not given beside the values
Method in brief: (§2)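 Mouse peritoneal macrophages were elicited by ip thioglycolate (10%) and collected by lavage 4 days later. Adherent cells were stimulated with E. coli LPS (10 µg/mL) at 37 °C for 24 h with compound or vehicle. Supernatant PGE₂ was measured by radioimmunoassay. IC50 was calculated from at least four significant concentrations (n = 6).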

[4] = species: Mus musculus; assay: (§3) Ability to inhibit the generation of NO by stimulated murine peritoneal macrophages; format: functional; design: concentration or dose not given beside the values
Method in brief: (§4)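 Thioglycolate-elicited mouse peritoneal macrophages (lavage 4 days after ip 10% thioglycolate), adhered 2 h at 37 °C in arginine (1 mM)-containing buffered medium with 10% FBS. Cells stimulated with E. coli LPS 10 µg/mL for 24 h at 37 °C with test compound or vehicle. Supernatant nitrite measured fluorimetrically. IC50 from ≥4 concentrations (n = 6). Mean ± SEM.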

[5] = biological target: Prostaglandin G/H synthase 1 (Homo sapiens) (UniProt P23219); assay: In vitro activity at a concentration of 10 uM against Prostaglandin G/H synthase 1
Sequence of Prostaglandin G/H synthase 1 (Homo sapiens) (P23219 whole entry): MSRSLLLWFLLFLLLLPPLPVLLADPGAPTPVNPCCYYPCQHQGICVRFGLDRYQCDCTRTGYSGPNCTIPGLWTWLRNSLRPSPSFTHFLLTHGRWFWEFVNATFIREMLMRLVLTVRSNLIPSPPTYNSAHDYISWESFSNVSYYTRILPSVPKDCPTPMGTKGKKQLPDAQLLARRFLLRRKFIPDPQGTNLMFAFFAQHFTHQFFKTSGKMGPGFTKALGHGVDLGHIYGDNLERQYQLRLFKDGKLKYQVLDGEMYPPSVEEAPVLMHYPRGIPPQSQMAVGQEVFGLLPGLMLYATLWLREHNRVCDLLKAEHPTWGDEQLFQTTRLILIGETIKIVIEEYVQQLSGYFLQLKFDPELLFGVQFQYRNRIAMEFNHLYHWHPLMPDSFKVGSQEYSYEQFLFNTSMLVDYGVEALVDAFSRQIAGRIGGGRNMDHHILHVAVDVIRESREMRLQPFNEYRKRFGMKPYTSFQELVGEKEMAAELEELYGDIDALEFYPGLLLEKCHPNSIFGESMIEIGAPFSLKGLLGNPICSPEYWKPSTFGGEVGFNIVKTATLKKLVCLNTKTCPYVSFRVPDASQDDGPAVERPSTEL
Method in brief: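 Microsomes were prepared by 2000g spin for 5 min, then 100000g for 100 min, both at 4 °C. Microsomes (20 µg protein/tube) were incubated with arachidonic acid plus compound at 10 µM or vehicle. TXB₂ formed was measured by radioimmunoassay.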

[6] = species: Mus musculus; assay: Compound was evaluated to inhibit Nitrite accumulation in simulated macrophages; format: functional
[7] = species: Mus musculus; assay: Compound was evaluated to inhibit PGE-2 accumulation in simulated macrophages; format: functional
Method in brief: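 Adherent thioglycolate-elicited mouse peritoneal macrophages were stimulated with E. coli LPS (10 µg/mL) for 24 h at 37 °C in the presence of compound at 10 µM or vehicle. Supernatant PGE₂ was measured by radioimmunoassay and expressed as % inhibition, mean ± SEM, n = 6-9.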

[8] = species: Mus musculus; assay: as §1; format: functional; method in brief: as §2
[9] = species: Mus musculus; assay: as §3; format: functional, organism-based; method in brief: as §4

| Compound | Activity ((ng of PGE2) (mg of protein)-1) [1] | Activity (pM of citrulline min-1 (mg of protein)-1) [2] | Inhibition [3] | Inhibition [4] | Activity ((ng of TXB2) (mg of protein)-1) [5] | IC50 [6] | IC50 [7] | IC50 [8] | IC50 [9] |
| --- | --- | --- | --- | --- | --- | --- | --- | --- | --- |
| CC(=O)c1ccc(N2CCN(c3nnnc4c3sc3nc(N5CCC(C)CC5)c(C#N)cc34)CC2)cc1 | 14.3 | 12.5 | 45.6% | 42.6% | 127 |  |  |  |  |
| CC(=O)c1ccc(N2CCN(c3nnnc4c3sc3nc(N5CCOCC5)c(C#N)cc34)CC2)cc1 | 16.6 | 14.2 | 34.6% | 45.6% | 142 |  |  |  |  |
| CC1CCN(c2nnnc3c2sc2nc(N4CCOCC4)c(C#N)cc23)CC1 | 13 | 13.1 | 89.6% | 88.7% | 130 | 3400 nM | 600 nM |  |  |
| N#Cc1cc2c(nc1N1CCOCC1)sc1c(N3CCNCC3)nnnc12 | 16.5 | 15.1 | 31.3% | 43.3% | 149 |  |  |  |  |
| N#Cc1cc2c(nc1N1CCC(Cc3ccccc3)CC1)sc1c(Cl)nnnc12 |  | 13.1 | 57.9% | 48.8% | 128 |  |  |  |  |
| C[C@@H]1C[C@H]2[C@@H]3CCC4=CC(=O)C=C[C@]4(C)[C@@]3(F)[C@@H](O)C[C@]2(C)[C@@]1(O)C(=O)CO [DEXAMETHASONE] |  |  |  |  |  |  |  | 1 nM | 35.8 nM |
| CC(=O)c1ccc(N2CCN(c3nc4sc5c(Cl)nnnc5c4cc3C#N)CC2)cc1 |  | 14.1 | 94.5% | 44.7% | 104 |  |  | 900 nM | 11200 nM |
| N#Cc1cc2c(nc1NCc1ccccc1)sc1c(N3CCOCC3)nnnc12 |  |  | 28.5% | 41.1% |  |  |  |  |  |
| N#Cc1cc2c(nc1N1CCOCC1)sc1c(N3CCSCC3)nnnc12 |  |  | 36.1% | 31.4% |  |  |  |  |  |
| CC(=O)c1ccc(N2CCN(c3nnnc4c3sc3nc(N5CCN(Cc6ccccc6)CC5)c(C#N)cc34)CC2)cc1 | 15.8 | 13.5 | 50.1% | 51.6% | 134 |  |  |  |  |
| CN1CCN(c2nnnc3c2sc2nc(N4CCN(Cc5ccccc5)CC4)c(C#N)cc23)CC1 | 14.6 | 13.1 | 55.1% | 50.6% | 123 |  |  |  |  |
| CC1CCN(c2nc3sc4c(Cl)nnnc4c3cc2C#N)CC1 |  |  | 49% | 6.1% | 130 |  |  |  |  |
| N#Cc1cc2c(nc1NCc1ccccc1)sc1c(Br)nnnc12 |  |  | 0.4% | 12.2% |  |  |  |  |  |
| CN1CCN(c2nnnc3c2sc2nc(NCc4ccccc4)c(C#N)cc23)CC1 |  |  | 56.4% | 14.1% |  |  |  |  |  |
| N#Cc1cc2c(nc1N)sc1c(Cl)nnnc12 |  |  | 1% | 13.9% |  |  |  |  |  |
| CC1CCN(c2nc3sc4c(N5CCC(C)CC5)nnnc4c3cc2C#N)CC1 | 13.9 | 12.4 | 52.1% | 37.8% | 124 |  |  |  |  |
| CS(=O)(=O)Nc1ccc([N+](=O)[O-])cc1OC1CCCCC1 [NS-398] |  |  |  |  |  |  |  | 3.1 nM |  |
| COc1ccc2c(c1)c(CC(=O)O)c(C)n2C(=O)c1ccc(Cl)cc1 |  |  |  |  | 63.8 |  |  |  |  |
| N#Cc1cc2c(nc1N1CCOCC1)sc1c(Cl)nnnc12 |  | 14 | 59.5% | 51.8% | 112 |  |  |  |  |
| N=C(N)NN [PIMAGEDINE] |  | 5.4 |  |  |  |  |  |  | 25100 nM |
